The target of series [1] is T1, Human immunodeficiency virus type 1 integrase (Human immunodeficiency virus 1, UniProt Q7ZJM1). The experiment in a line: Inhibition of HIV1 recombinant wild type integrase 3'-processing activity by gel-based assays.
For series [2], the target named is T1, Human immunodeficiency virus type 1 integrase. The series can be described thus: Inhibition of HIV1 recombinant wild type integrase strand transfer activity by gel-based assay.
Series [3] relates to Human immunodeficiency virus 1. The series can be described thus: Antiviral activity against wild-type HIV1 3B infected in human MT4 cells assessed as inhibition of viral cytopathic effect by MTT assay. The series is classed as functional, organism-based. To be noted: Human immunodeficiency virus 1, 3B. An outline of the steps: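 MT-4 cells infected with 100–300 CCID50 of titrated HIV-1 IIIB stock in the presence of 5-fold serial dilutions of compound (DMSO stocks, diluted in DMSO). Protection against virus-induced cytopathic effect read by MTT; EC50 taken as the concentration giving 50% protection.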
On the technique in general: Cytopathic effects are the visible damage that an infection or toxin causes in cultured cells.

Series [4] is described as follows: Cytotoxicity against human MT4 cells assessed as cell viability by MTT assay. It counts as cell-based. An outline of the steps: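 Uninfected MT-4 cells run in parallel with the antiviral assay, exposed to 5-fold serial dilutions of compound. Viability read by MTT; CC50 is the concentration reducing viability by 50%.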
The nature of series [5]: Therapeutic index, ratio of CC50 for human MT4 cells to EC50 for HIV1 3B infected in human MT4 cells. The series is classed as cell-based. To be noted: HIV1 3B infected MT4 cells, read-out: Ratio CC50/EC50. An outline of the steps:
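Computed as CC50/EC50, both from parallel MTT assays in MT-4 cells, with and without infection by 100–300 CCID50 HIV-1 IIIB, using 5-fold serial compound dilutions.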

Series [6] is described as follows: Retention time of the compound by HPLC. It counts as physicochemical.

One may read the IC50 as the concentration at which inhibition is half-maximal. For orientation: EC50 means the midpoint of the concentration-response curve. A word on the CC50: it is the concentration that lowers cell viability or growth by half.

SMILES strings stand for the structures. Bounds are passed on as bounds.

T1 sequence (Q7ZJM1 whole entry): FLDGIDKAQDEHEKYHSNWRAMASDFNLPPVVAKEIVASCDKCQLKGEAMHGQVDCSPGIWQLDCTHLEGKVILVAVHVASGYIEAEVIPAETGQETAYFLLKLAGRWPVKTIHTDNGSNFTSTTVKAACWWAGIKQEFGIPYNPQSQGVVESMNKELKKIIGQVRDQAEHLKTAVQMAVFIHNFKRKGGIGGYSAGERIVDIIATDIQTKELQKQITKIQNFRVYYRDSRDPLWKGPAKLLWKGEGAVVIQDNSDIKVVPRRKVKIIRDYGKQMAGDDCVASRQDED

As for `O=C(NCc1ccc(F)cc1)c1nc(-c2ccc(F)cc2)[nH]c(=O)c1O`, the IC50 in series [1] came out at 12 µM; in series [2], 0.6 µM. In series [3], the EC50 came to 1.72 µM. The cytotoxic concentration (CC50) in series [4] was found to be 44 µM. For the same molecule, the selectivity ratio in series [5] worked out at 26. Besides, the Retention_time in series [6] is 4.075 min.
For `O=C(NCc1ccc(Cl)cc1)c1nc(-c2ccc(F)cc2)[nH]c(=O)c1O`, the IC50 in series [1] came out at 9 µM; in series [2], 0.8 µM. Further, the EC50 in series [3] was found to be 8.1 µM. Moreover, the CC50 in series [4] is 44 µM. The selectivity ratio in series [5] is 5. The molecule also came in with a Retention_time in series [6] of 5.03 min.
In the case of `O=C(NCc1ccc(Br)cc1)c1nc(-c2ccc(F)cc2)[nH]c(=O)c1O`, the figures for the IC50 in series [1] and in series [2] were 11 µM and 0.5 µM, respectively. Further, in series [3], the EC50 stood at 11 µM. In series [4], the CC50 was 47.5 µM. Also, in series [5], the selectivity ratio is 4. For the same molecule, the Retention_time in series [6] is 5.373 min.
For the molecule `O=C(NCc1ccc(F)c(F)c1)c1nc(-c2ccc(F)cc2)[nH]c(=O)c1O`, the IC50 was determined as 17 µM in series [1] and 1 µM in series [2]. Also, the EC50 in series [3] is 5.17 µM. Further, in series [4], the CC50 amounted to 31 µM. Moreover, the selectivity ratio in series [5] was determined as 6. The molecule also gave a Retention_time in series [6] of 4.39 min.
Regarding `Cc1ccc(CNC(=O)c2nc(-c3ccc(F)cc3)[nH]c(=O)c2O)cc1C`, the IC50 in series [1] came to 16 µM; in series [2], 0.5 µM. Further, in series [3], the EC50 was determined as 2.7 µM. Moreover, in series [4], the CC50 was found to be 33.5 µM. The selectivity ratio in series [5] was found to be 12. Moreover, the Retention_time in series [6] was 6.437 min.
On to `COc1ccc(CNC(=O)c2nc(-c3ccc(F)cc3)[nH]c(=O)c2O)cc1`, for which the IC50 in series [1] amounted to 16 µM; in series [2], 2 µM. For the same molecule, the concentration giving a half-maximal response (EC50) in series [3] amounted to 7.61 µM. Besides, the CC50 in series [4] turned out to be 44 µM. In addition, in series [5], the selectivity ratio was determined as 6. Moreover, in series [6], the Retention_time is on record as 4.134 min.
Take `O=C(NCCc1ccc(F)cc1)c1nc(-c2ccc(F)cc2)[nH]c(=O)c1O`: the IC50 in series [1] was found to be 17 µM; in series [2], 4 µM. Further, the EC50 in series [3] was above 30 µM. The CC50 in series [4] is 30 µM. This molecule also displayed a Retention_time in series [6] of 4.748 min.
Take `O=C(NCc1cccc(Cl)c1)c1nc(-c2ccc(F)cc2)[nH]c(=O)c1O`: the IC50 in series [1] was found to be 20 µM; in series [2] it was 1.4 µM. In addition, the EC50 in series [3] was found to be 1.91 µM. For the same molecule, the CC50 in series [4] was 35 µM. Further, in series [5], the selectivity ratio came out at 18. In series [6], the Retention_time turned out to be 5.251 min.
As for `O=C(NCc1ccc(O)cc1)c1nc(-c2ccc(F)cc2)[nH]c(=O)c1O`, the half-maximal inhibitory concentration (IC50) in series [1] is above 20 µM; in series [2] it was 6 µM. In addition, the concentration for a half-maximal effect (EC50) in series [3] is 6.71 µM. In series [4], the CC50 stood at 49 µM. In addition, in series [5], the selectivity ratio came out at 7. The molecule also registered a Retention_time in series [6] of 2.846 min.
As to `O=C(NCc1cccc(F)c1)c1nc(-c2ccc(F)cc2)[nH]c(=O)c1O`, the IC50 was found to be 20 µM in series [1] and 3 µM in series [2]. Also, the EC50 in series [3] stood at 7.34 µM. Further, the CC50 in series [4] amounted to 49.5 µM. Moreover, in series [5], the selectivity ratio stood at 7. The molecule further came in with a Retention_time in series [6] of 4.349 min.
`O=C(NCc1ccccc1F)c1nc(-c2ccc(F)cc2)[nH]c(=O)c1O`: the values for the IC50 in series [1] and in series [2] were 20 µM and 7 µM, respectively. Further, the EC50 in series [3] turned out to be 7.81 µM. Further, the cytotoxic concentration (CC50) in series [4] turned out to be 28.5 µM. Moreover, the selectivity ratio in series [5] is 4. This molecule also returned a Retention_time in series [6] of 2.395 min.
Regarding `O=C(NCc1cccc(Cl)c1F)c1nc(-c2ccc(F)cc2)[nH]c(=O)c1O`, the IC50 in series [1] worked out at 13 µM; in series [2], 1.4 µM. Also, the EC50 in series [3] turned out to be 2.61 µM. For the same molecule, the CC50 in series [4] is 48 µM. For the same molecule, the selectivity ratio in series [5] turned out to be 18. This molecule also gave a Retention_time in series [6] of 2.309 min.
Consider `O=C(NCc1ccc(F)c(Cl)c1)c1nc(-c2ccc(F)cc2)[nH]c(=O)c1O`, for which the IC50 in series [1] was determined as 6 µM; in series [2] it was 4 µM. For the same molecule, the EC50 in series [3] worked out at 1.3 µM. Further, the CC50 in series [4] was determined as 45.5 µM. Moreover, the selectivity ratio in series [5] was 35. Further, the Retention_time in series [6] was found to be 3.56 min.
For `O=C(NCc1cc(F)c(F)c(F)c1)c1nc(-c2ccc(F)cc2)[nH]c(=O)c1O`, the IC50 in series [1] was 14 µM; in series [2], 8 µM. For the same molecule, the EC50 in series [3] stood at 4.64 µM. In addition, in series [4], the half-maximal cytotoxic concentration (CC50) was 34.5 µM. Further, the selectivity ratio in series [5] was 7. The molecule further registered a Retention_time in series [6] of 3.549 min.
In the case of `O=C(NCc1ccc(F)cc1)c1nc(-c2ccccc2)[nH]c(=O)c1O`, the IC50 amounted to 17 µM in series [1] and 1 µM in series [2]. Also, the Retention_time in series [6] was 2.378 min.
For `O=C(NCc1ccc(F)cc1)c1nc(Cc2ccc(F)cc2)[nH]c(=O)c1O` the same measures were above 20 µM, 10 µM and 2.989 min.
`O=C(NCc1ccc(F)cc1)c1nc(-c2ccc(Cl)cc2)[nH]c(=O)c1O`: the IC50 stood at 5 µM in series [1] and 2 µM in series [2]. In series [6], this molecule came in with a Retention_time of 2.306 min.
As for `O=C(NCc1ccc(F)cc1)c1nc(-c2ccccc2F)[nH]c(=O)c1O`, the IC50 in series [1] was 16 µM; in series [2], 2 µM. In series [6], the Retention_time amounted to 2.949 min.
Take `O=C(NCc1ccc(F)cc1)c1nc(-c2ccc(Br)cc2)[nH]c(=O)c1O`: the IC50 was 3 µM in series [1] and 1 µM in series [2]. Besides, the Retention_time in series [6] is recorded as 2.385 min.
For `O=C(NCc1ccc(F)cc1)c1nc(-c2cccc(F)c2)[nH]c(=O)c1O` the same measures were 5 µM, 1 µM and 2.379 min.
As for `O=C(NCc1ccccc1)c1nc(-c2ccccc2)nc(O)c1O`, the IC50 is above 20 µM in series [1] and 8 µM in series [2]. In addition, the EC50 in series [3] was 5.65 µM. The CC50 in series [4] is 50.7 µM. Besides, in series [5], the selectivity ratio worked out at 9. For the same molecule, the Retention_time in series [6] is 2.288 min.

The values above are taken from ChEMBL document CHEMBL3352278, “Design and discovery of 5-hydroxy-6-oxo-1,6-dihydropyrimidine-4-carboxamide inhibitors of HIV-1 integrase” (Bioorg Med Chem, 2014).
